From ChEMBL document CHEMBL2375209, “Fungal ABC transporter-associated activity of isoflavonoids from the root extract of Dalea formosa” (2013) come the findings set out here.

What all share (assay type): functional
Assay [1] deals with Saccharomyces cerevisiae. In words: Antifungal activity against PDR5/SNQ2/YOR1 deficient Saccharomyces cerevisiae after 24 to 48 hrs by microdilution assay. In outline: (§1)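 96-well microdilution; samples added from DMSO stocks (solvent ≤1.2%, matched in controls), serially diluted before inoculation; trifluoperazine, ketoconazole and fluconazole as positive controls. Growth read as OD550 plus visual inspection at 24 and 48 h. MIC = lowest concentration giving ≥80% growth inhibition vs drug-free control; values observed in three independent measurements.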
A general note: Dilution methods test growth across graded concentrations, often in twofold steps.

In assay [2] the test system is Saccharomyces cerevisiae. The assay is described as follows: Antifungal activity against PDR1/PDR3 deficient Saccharomyces cerevisiae after 24 to 48 hrs by microdilution assay. In a few lines:
as §1

Assay [3] relates to Saccharomyces cerevisiae. In words: Antifungal activity against PDR5/SNQ2/YOR1 deficient Saccharomyces cerevisiae expressing PDR1 to 3 allele after 24 to 48 hrs by microdilution assay. In outline:
as §1

Assay [4] deals with Saccharomyces cerevisiae. In words: Antifungal activity against PDR5/SNQ2/YOR1 deficient Saccharomyces cerevisiae expressing PDR1 to 3 allele and heterologously overproduced Cdr1p gene after 24 to 48 hrs by microdilution. In a few lines:
as §1

For assay [5], the system named is Saccharomyces cerevisiae. In words: Antifungal activity against wild type Saccharomyces cerevisiae after 24 to 48 hrs by microdilution assay. In a few lines:
as §1

In another assay the test system is Candida albicans. The assay is described as follows: Antifungal activity against wild type Candida albicans CCM 8320 after 46 to 50 hrs by broth microdilution assay. In a few lines: (§2)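 CLSI M27-A broth microdilution in MOPS-buffered (pH 7) RPMI 1640. Samples added from DMSO stocks (solvent ≤1.2%, matched in controls), serially diluted before inoculation. Growth read as OD550 plus visual inspection at 24 and 48 h. MIC = lowest concentration inhibiting growth ≥80% vs drug-free control; three independent measurements.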

In another assay the test system is Nakaseomyces glabratus. The assay is described as follows: Antifungal activity against wild type Candida glabrata CCM 8270 after 46 to 50 hrs by broth microdilution assay. In outline: as §2

Values after ≈ are worked out from the molar mass of the structure shown. Active and inactive are the calls of the source.

The MIC is the smallest concentration in the dilution series that meets the test's criterion for growth inhibition.

For `COc1ccc([C@H]2COc3c(ccc(O)c3O)C2)c(O)c1CC=C(C)C`, the MIC amounted to 3.8 mg/L (≈ 10.7 µM) in the assay with Saccharomyces cerevisiae [1]; 3.8 mg/L (≈ 10.7 µM) with Saccharomyces cerevisiae [2]; 3.8 mg/L (≈ 10.7 µM) in the assay on Saccharomyces cerevisiae [3]; 30.5 mg/L (≈ 85.6 µM) in the assay on Saccharomyces cerevisiae [4]; 15.2 mg/L (≈ 42.6 µM) against Saccharomyces cerevisiae [5].
As for `C=CC(C)(C)c1cc(C2COc3cc(O)c(CC=C(C)C)c(O)c3C2=O)c(O)cc1O` (racemic), the MIC in the assay with Saccharomyces cerevisiae [1] is 0.95 mg/L (≈ 2.24 µM); with Saccharomyces cerevisiae [2], 0.95 mg/L (≈ 2.24 µM); against Saccharomyces cerevisiae [3], 0.95 mg/L (≈ 2.24 µM); against Saccharomyces cerevisiae [4] it was > 244 mg/L; with Saccharomyces cerevisiae [5], 15.2 mg/L (≈ 35.8 µM).
`C=CC(C)(C)c1cc([C@@H]2COc3c(ccc(O)c3O)C2)c(OC)cc1OC`: the MIC in the assay on Saccharomyces cerevisiae [1] was 3.8 mg/L (≈ 10.3 µM); with Saccharomyces cerevisiae [2], 3.8 mg/L (≈ 10.3 µM); against Saccharomyces cerevisiae [3] it was 3.8 mg/L (≈ 10.3 µM); in the assay on Saccharomyces cerevisiae [4], 61 mg/L (≈ 165 µM); in the assay on Saccharomyces cerevisiae [5] it was 15.2 mg/L (≈ 41 µM).
For the compound `COc1ccc([C@H]2COc3c(ccc(O)c3O)C2)c2c1C=CC(C)(C)O2`, the MIC was found to be 30.5 mg/L (≈ 86.1 µM) against Saccharomyces cerevisiae [1]; 61 mg/L (≈ 172 µM) against Candida albicans; 15.2 mg/L (≈ 42.9 µM) against Saccharomyces cerevisiae [2]; 30.5 mg/L (≈ 86.1 µM) against Nakaseomyces glabratus; 30.5 mg/L (≈ 86.1 µM) in the assay with Saccharomyces cerevisiae [3]; 244 mg/L (≈ 688 µM) against Saccharomyces cerevisiae [4]. For the same compound, in the assay with Saccharomyces cerevisiae [5], the MIC came to 30.5 mg/L (≈ 86.1 µM).
For the compound `COc1ccc2c(c1CC=C(C)C)O[C@@H]1c3ccc(O)cc3OC[C@H]21` [ENT-SANDWICENSIN], the MIC against Saccharomyces cerevisiae [1] was 1.9 mg/L (≈ 5.61 µM); with Saccharomyces cerevisiae [2] it was 3.8 mg/L (≈ 11.2 µM); against Nakaseomyces glabratus, 30.5 mg/L (≈ 90.1 µM); with Saccharomyces cerevisiae [3] it was 1.9 mg/L (≈ 5.61 µM); against Saccharomyces cerevisiae [4], > 244 mg/L; against Saccharomyces cerevisiae [5], 30.5 mg/L (≈ 90.1 µM). The MIC result in the assay on Candida albicans is “inactive”.
Take `C=CC(C)(C)c1cc([C@]2(O)COc3cc(O)c(CC=C(C)C)c(O)c3C2=O)c(O)cc1O`: the MIC against Saccharomyces cerevisiae [1] was determined as 3.8 mg/L (≈ 8.63 µM); in the assay on Saccharomyces cerevisiae [2], 15.2 mg/L (≈ 34.5 µM); in the assay on Nakaseomyces glabratus, 122 mg/L (≈ 277 µM); in the assay on Saccharomyces cerevisiae [3], 3.8 mg/L (≈ 8.63 µM); with Saccharomyces cerevisiae [4], 244 mg/L (≈ 554 µM); with Saccharomyces cerevisiae [5], 61 mg/L (≈ 138 µM). In the assay on Candida albicans, the MIC entry was “inactive”.
Regarding `COc1ccc(C[C@H]2OC(=O)C=C2c2ccc(O)cc2O)cc1`, in the assay on Candida albicans, the MIC result was “inactive”. In addition, the MIC in the assay on Nakaseomyces glabratus came to 244 mg/L (≈ 781 µM).
Regarding `COc1ccc(C2COc3cc(O)cc(O)c3C2=O)c2c1C=CC(C)(C)O2` (racemic), the MIC in the assay with Saccharomyces cerevisiae [1] came to 1.9 mg/L (≈ 5.16 µM); against Candida albicans it was 15 mg/L (≈ 40.7 µM); against Saccharomyces cerevisiae [2], 1.9 mg/L (≈ 5.16 µM); in the assay on Nakaseomyces glabratus it was 7.6 mg/L (≈ 20.6 µM); with Saccharomyces cerevisiae [3] it was 1.9 mg/L (≈ 5.16 µM); in the assay with Saccharomyces cerevisiae [4], 244 mg/L (≈ 662 µM). In the assay on Saccharomyces cerevisiae [5], the MIC is 7.6 mg/L (≈ 20.6 µM).
